# Data taken from ChEMBL document CHEMBL4819011, “Structure-based discovery of 1H-indole-2-carboxamide derivatives as potent ASK1 inhibitors for potential treatment of ulcerative colitis” (Eur J Med Chem, 2021).
# Calls of active or inactive are those of the source. No cut-off for these calls is given here.
# Columns and labels:
# [1] = biological target: T1, Mitogen-activated protein kinase kinase kinase 5 (Mus musculus) (UniProt O35099); test: In vivo inhibition of ASK1 in DSS-induced ulcerative colitis ICR mouse model assessed as downregulation of phosphorylation of p38 in colon at 25 mg/kg, po qd measured after 7 days by western blot assay; format: functional, organism-based; conditions: time 7.0 day
# T1 sequence (whole entry): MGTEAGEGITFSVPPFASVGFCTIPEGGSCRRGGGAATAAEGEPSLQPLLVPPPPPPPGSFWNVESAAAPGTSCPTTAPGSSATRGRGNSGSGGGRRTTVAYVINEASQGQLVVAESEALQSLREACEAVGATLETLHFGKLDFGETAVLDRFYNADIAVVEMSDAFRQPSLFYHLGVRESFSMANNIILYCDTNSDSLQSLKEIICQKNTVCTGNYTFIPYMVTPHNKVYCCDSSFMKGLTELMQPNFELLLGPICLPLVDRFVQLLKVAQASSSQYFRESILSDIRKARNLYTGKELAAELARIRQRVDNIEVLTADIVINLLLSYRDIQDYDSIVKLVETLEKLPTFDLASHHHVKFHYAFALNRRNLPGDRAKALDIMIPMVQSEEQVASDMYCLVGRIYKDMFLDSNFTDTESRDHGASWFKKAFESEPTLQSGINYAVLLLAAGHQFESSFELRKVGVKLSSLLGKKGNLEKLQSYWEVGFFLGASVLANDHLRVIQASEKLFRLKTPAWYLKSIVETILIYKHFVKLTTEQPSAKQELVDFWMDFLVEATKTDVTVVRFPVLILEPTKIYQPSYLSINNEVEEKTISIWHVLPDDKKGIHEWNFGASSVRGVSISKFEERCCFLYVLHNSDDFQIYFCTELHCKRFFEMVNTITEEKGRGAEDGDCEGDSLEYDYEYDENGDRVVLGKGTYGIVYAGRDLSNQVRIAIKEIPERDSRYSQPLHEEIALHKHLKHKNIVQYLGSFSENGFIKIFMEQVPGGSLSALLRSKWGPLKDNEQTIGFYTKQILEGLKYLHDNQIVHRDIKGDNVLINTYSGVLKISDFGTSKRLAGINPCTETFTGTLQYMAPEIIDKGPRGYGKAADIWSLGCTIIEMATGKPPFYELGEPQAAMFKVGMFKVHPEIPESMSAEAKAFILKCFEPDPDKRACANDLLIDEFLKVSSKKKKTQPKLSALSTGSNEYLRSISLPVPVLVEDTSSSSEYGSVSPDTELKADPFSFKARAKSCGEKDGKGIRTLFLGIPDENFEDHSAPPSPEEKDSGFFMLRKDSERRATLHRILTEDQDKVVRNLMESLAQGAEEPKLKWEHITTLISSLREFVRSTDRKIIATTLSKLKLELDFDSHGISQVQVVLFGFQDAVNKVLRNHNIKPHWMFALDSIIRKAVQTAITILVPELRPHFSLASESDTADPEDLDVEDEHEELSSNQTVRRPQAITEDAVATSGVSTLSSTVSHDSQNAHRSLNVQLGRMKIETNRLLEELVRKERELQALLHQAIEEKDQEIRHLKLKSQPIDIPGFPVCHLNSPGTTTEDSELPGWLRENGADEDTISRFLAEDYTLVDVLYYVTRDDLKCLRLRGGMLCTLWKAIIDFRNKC
# Method in brief: (§1)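 Colons from ICR mice given 7 days of DSS plus 25 mg/kg po qd. Tissue homogenised in ice-cold RIPA buffer and protein quantified by BCA. Proteins separated by SDS-PAGE, transferred to PVDF and blocked in 5% BSA. Probed overnight at 4 °C for total and phospho ASK1, MKK3/6, MKK4/7, p38 and JNK, with GAPDH as loading control. Detected with HRP anti-rabbit secondary and ECL. Phosphorylated protein normalised to its unphosphorylated form.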
# [2] = biological target: T1, Mitogen-activated protein kinase kinase kinase 5 (Mus musculus); test: In vivo inhibition of ASK1 in DSS-induced ulcerative colitis ICR mouse model assessed as downregulation of phosphorylation of MKK3/6 in colon at 25 mg/kg, po qd measured after 7 days by western blot assay; format: functional, organism-based; conditions: time 7.0 day; method in brief: as §1
# Mus musculus [3] = test: Anti-ulcerative colitis activity against DSS-induced ulcerative colitis ICR mouse model assessed as recovery of body weight loss at 25 mg/kg, po qd measured after 7 days; format: functional, organism-based; conditions: time 7.0 day
# Method in brief: (§2)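 Male ICR mice (18–22 g, 6–8 weeks) given 3% DSS (w/v) in drinking water for 7 days, water changed every two days. Dosed 25 mg/kg po once daily in CMC-Na aqueous vehicle during DSS exposure; vehicle-treated water and DSS groups served as controls, n = 6 per group. Body weight, stool consistency and rectal bleeding recorded daily. DAI is the mean of the weight-loss (0–4), stool (0–2) and blood (0–2) scores. Colon length measured at sacrifice. Mean ± SEM.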
# [4] = biological target: T1, Mitogen-activated protein kinase kinase kinase 5 (Mus musculus); test: In vivo inhibition of ASK1 in DSS-induced ulcerative colitis ICR mouse model assessed as downregulation of phosphorylation of JNK in colon at 25 mg/kg, po qd measured after 7 days by western blot assay; format: functional, organism-based; conditions: time 7.0 day; method in brief: as §1
# [5] = Volume of distribution at steady state in Sprague-Dawley rat at 1 mg/kg, iv measured for 24 hrs by LC-MS/MS analysis; format: ADME, organism-based; conditions: in vivo, read-out: Vdss
# Method in brief: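 Male SD rats, fasted 24 h, n = 3. Single iv dose of 1 mg/kg given as a solution in 10% DMAC + 10% (30% Solutol HS 15 in water) + 80% saline. Venous blood (about 150 µL) collected into heparin tubes at 0.083, 0.25, 0.5, 1, 2, 4, 8 and 24 h. Plasma protein-precipitated with ACN containing dexamethasone IS, analysed by LC-MS/MS. Parameters calculated in DAS 2.1.1; mean ± SD.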
# [6] = biological target: T1, Mitogen-activated protein kinase kinase kinase 5 (Mus musculus); test: In vivo inhibition of ASK1 in DSS-induced ulcerative colitis ICR mouse model assessed as downregulation of phosphorylation of ASK1 in colon at 25 mg/kg, po qd measured after 7 days by western blot assay; format: functional, organism-based; conditions: time 7.0 day; method in brief: as §1
# Mus musculus [7] = test: Anti-inflammatory activity against DSS-induced ulcerative colitis ICR mouse model assessed as decrease of TNF-alpha level in colon at 25 mg/kg, po qd measured after 7 days by ELISA; format: functional, organism-based; conditions: time 7.0 day
# Method in brief: (§3)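 Colon tissue collected from ICR mice after 7 days of 3% DSS drinking water plus 25 mg/kg po qd dosing. Tissue homogenised and centrifuged; IL-1β, IL-6 and TNF-α in the supernatant measured with mouse ELISA kits.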
# Mus musculus [8] = test: Anti-inflammatory activity against DSS-induced ulcerative colitis ICR mouse model assessed as decrease of IL-6 level in colon at 25 mg/kg, po qd measured after 7 days by ELISA; format: functional, organism-based; conditions: time 7.0 day; method in brief: as §3
# Mus musculus [9] = test: Anti-ulcerative colitis activity against DSS-induced ulcerative colitis ICR mouse model assessed as colon shortening at 25 mg/kg, po qd measured after 7 days (reference value: 26.7%); format: functional; conditions: time 7 day; method in brief: as §2
# Mus musculus [10] = test: Anti-inflammatory activity against DSS-induced ulcerative colitis ICR mouse model assessed as decrease of IL-1 beta level in colon at 25 mg/kg, po qd measured after 7 days by ELISA; format: functional, organism-based; conditions: time 7.0 day; method in brief: as §3
# Mus musculus [11] = test: Anti-ulcerative colitis activity against DSS-induced ulcerative colitis ICR mouse model assessed as decrease of infiltration of inflammatory cells in colon at 25 mg/kg, po qd measured after 7 days by H and E staining method; format: functional, organism-based; conditions: time 7.0 day
# Method in brief: (§4)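 ICR mice given 3% DSS in drinking water for 7 days with 25 mg/kg po qd in CMC-Na vehicle. At sacrifice, colons fixed in 4% formaldehyde, paraffin-embedded, sectioned at 4 µm and stained with hematoxylin and eosin. Histopathology examined by light microscopy.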
# Mus musculus [12] = test: Anti-ulcerative colitis activity against DSS-induced ulcerative colitis ICR mouse model assessed as disease activity index score at 25 mg/kg, po qd measured after 7 days (reference value: 2.83 units); format: functional; conditions: time 7 day; method in brief: as §2
# [13] = biological target: T1, Mitogen-activated protein kinase kinase kinase 5 (Mus musculus); test: In vivo inhibition of ASK1 in DSS-induced ulcerative colitis ICR mouse model assessed as downregulation of phosphorylation of MKK4/7 in colon at 25 mg/kg, po qd measured after 7 days by western blot assay; format: functional, organism-based; conditions: time 7.0 day; method in brief: as §1
# Mus musculus [14] = test: Anti-ulcerative colitis activity against DSS-induced ulcerative colitis ICR mouse model assessed as decrease of colonic tissue damage at 25 mg/kg, po qd measured after 7 days by H and E staining method; format: functional, organism-based; conditions: time 7.0 day; method in brief: as §4
# [15] = Oral bioavailability in Sprague-Dawley rat at 5 mg/kg measured for 24 hrs by LC-MS/MS analysis; format: ADME, organism-based; conditions: in vivo
compound,measurement,setting,value
Cc1cc(F)c(C(=O)Nc2cccc(-c3nncn3C(C)C)n2)cc1-n1cnc(C2CC2)c1 [SELONSERTIB],inhibition,[1],Active
same,inhibition,[2],Active
same,Activity,Mus musculus [3],inactive
same,inhibition,[4],Active
same,Vd,[5],0.55 L/kg
same,inhibition,[6],Active
same,Activity,Mus musculus [7],Active
same,Activity,Mus musculus [8],Active
same,Activity,Mus musculus [9],23.4%
same,Activity,Mus musculus [10],Active
same,Activity,Mus musculus [11],Active
same,DAI score decrease,Mus musculus [12],0.83
same,inhibition,[13],Active
same,Activity,Mus musculus [14],Active
same,bioavailability,[15],75%
